In ChEMBL document CHEMBL1129444, “Peptidomimetic inhibitors of herpes simplex virus ribonucleotide reductase with improved in vivo antiviral activity” (J Med Chem, 1996):
*1 amine or outer side, *2 acyl side, *3 side chain or, on linkers, in order; H or OH if unused. Where a SMILES comes first, the peptide text is derived from it. [ ]: non-standard residue; d: D form. The star is where a group is joined. Asp(3,3-(CH2)4) = N[C@H](C(=O)O)C1(C(=O)O)CCCC1; Dibenzylacetyl = O=C(C(Cc1ccccc1)Cc1ccccc1)*; Leu(γ-Me)ol = CC(C)(C)C[C@@H](CO)N*; tBuAla = CC(C)(C)C[C@H](N)C(=O)O; Tle = CC(C)(C)[C@H](N)C(=O)O; NMeV = CN[C@H](C(=O)O)C(C)C; X1 = CC[C@@H](N*)C(C)(C)C; NH(3-pentyl) = CCC(CC)N*; Pyrrolidide = C1CCN(*)C1; NHcHex = C1CCC(N*)CC1; CO = O=C([*:1])[*:2]; X2 = CCCC(CCC)N*; NHiPr = CC(C)N*

Legend:
BHK-21 [1] = assay: Effective concentration was evaluated against HSV-1 by using serum starved baby hamster kidney cells in a colorimetric viral yield assay.; format: functional, cell-based; settings: Mesocricetus auratus
How it was run: (§1)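 Viral yield in serum-starved BHK cells, read colorimetrically. EC50 reported as mean of at least three separate determinations with standard deviation. Cytotoxicity measured in parallel by MTT (tetrazolium) metabolic assay to give CC50.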

BHK-21 [2] = assay: Effective concentration was evaluated against HSV-2 by using serum starved baby hamster kidney cells in a colorimetric viral yield assay.; format: functional, cell-based; settings: Mesocricetus auratus; how it was run: as §1
[3] = biological target: Ribonucleotide reductase large subunit R1 (Herpes simplex virus); assay: Inhibitory effect was evaluated on Herpes simplex virus (HSV) ribonucleotide reductase (RR) enzyme.

Row | SMILES | EC50 (BHK-21 [1]) [nM] | EC50 (BHK-21 [2]) [nM] | IC50 [3] [nM]
1 | CCCC(CCC)NC(=O)N[C@H](C(=O)C[C@@H](CC(=O)C(C)(C)C)C(=O)N[C@H](C(=O)N[C@H](CC)C(C)(C)C)C1(C(=O)O)CCCC1)C(C)(C)C | 6000 | 5000 | 
2 | C[C@@H]1CCC[C@H](C)[C@@H]1NC(=O)N[C@H](C(=O)C[C@@H](CC(=O)C(C)(C)C)C(=O)N[C@H](C(=O)N[C@H](CO)CC(C)(C)C)C1(C(=O)O)CCCC1)C(C)(C)C | 26000 | 26000 | 
3 | CCC(CC)NC(=O)N[C@H](C(=O)N[C@@H](CC(=O)N1CCCC1)C(=O)N[C@@H](CC(=O)O)C(=O)N[C@@H](CC(C)(C)C)C(=O)O)C(C)(C)C ({NH(3-pentyl)-CO}-[Tle]D(Pyrrolidide)D[tBuAla]-OH) |  |  | 0.6
4 | CC(C)[C@@H](C(=O)N[C@H](C(=O)N[C@@H](CC(=O)N1CCCC1)C(=O)N[C@H](C(=O)N[C@H](CO)CC(C)(C)C)C1(C(=O)O)CCCC1)C(C)(C)C)N(C)C(=O)C(Cc1ccccc1)Cc1ccccc1 (Dibenzylacetyl-[NMeV][Tle]D(Pyrrolidide)[Asp(3,3-(CH2)4)]-{Leu(γ-Me)ol}) | 3100 | 4200 | 
5 | CC(C)C[C@H](NC(=O)[C@H](CC(=O)O)NC(=O)[C@H](CC(=O)N1CCCC1)NC(=O)[C@@H](NC(=O)NC1[C@@H](C)CCC[C@@H]1C)C(C)C)C(=O)O.CC(C)C[C@H](NC(=O)[C@H](CC(=O)O)NC(=O)[C@H](CC(=O)N1CCCC1)NC(=O)[C@@H](NC(=O)NC1[C@H](C)CCC[C@H]1C)C(C)C)C(=O)O |  |  | 20
6 | CCC(CC)NC(=O)N[C@H](C(=O)N[C@@H](CC(=O)N1CCCC1)C(=O)N[C@@H](CC(=O)O)C(=O)N[C@@H](CC(C)C)C(=O)O)C(C)C ({NH(3-pentyl)-CO}-VD(Pyrrolidide)DL-OH) |  |  | 15
7 | CC[C@@H](NC(=O)[C@@H](NC(=O)[C@H](CC(=O)N1CCCC1)NC(=O)[C@@H](NC(=O)N[C@@H]1[C@H](C)CCC[C@@H]1C)C(C)(C)C)C1(C(=O)O)CCCC1)C(C)(C)C | 28000 | 40000 | 
8 | CCC(CC)NC(=O)N[C@H](C(=O)N[C@@H](CC(=O)N1CCCC1)C(=O)N[C@@H](CC(=O)O)C(=O)N[C@@H](CC)C(C)(C)C)C(C)(C)C |  |  | 2000
9 | CCC(CC)NC(=O)N[C@H](C(=O)N[C@@H](CC(=O)N1CCCC1)C(=O)N[C@@H](CC(=O)O)C(=O)N[C@H](C)C(C)(C)C)C(C)(C)C |  |  | 27
10 | CCC(CC)NC(=O)N[C@H](C(=O)N[C@@H](CC(=O)C(C)(C)C)C(=O)N[C@@H](CC(=O)O)C(=O)N[C@@H](CC(C)C)C(=O)O)C(C)(C)C |  |  | 3
11 | CC[C@@H](NC(=O)[C@@H](NC(=O)[C@@H](CC(=O)[C@@H](NC(=O)[C@H](C(C)C)N(C)C(=O)C(Cc1ccccc1)Cc1ccccc1)C(C)(C)C)CC(=O)C(C)(C)C)C1(C(=O)O)CCCC1)C(C)(C)C | 1300 | 1600 | 
12 | CCC(CC)NC(=O)N[C@H](C(=O)N[C@@H](CC(=O)N1CCCC1)C(=O)N[C@@H](CC(=O)O)C(=O)N[C@@H](CC(C)C)C(=O)O)C(C)(C)C ({NH(3-pentyl)-CO}-[Tle]D(Pyrrolidide)DL-OH) |  |  | 3
13 | CCC(CC)NC(=O)N[C@H](C(=O)N[C@@H](CC(=O)N1CCCC1)C(=O)N[C@@H](CC(=O)O)C(=O)N[C@@H](C)C(C)(C)C)C(C)(C)C |  |  | 2700
14 | CCC(CC)NC(=O)N[C@H](C(=O)N[C@@H](CC(=O)N1CCCC1)C(=O)N[C@@H](CC(=O)O)C(=O)N[C@H](CC)C(C)(C)C)C(C)(C)C |  |  | 18
15 | CC[C@@H](NC(=O)[C@@H](NC(=O)[C@H](CC(=O)N1CCCC1)NC(=O)[C@@H](NC(=O)[C@H](C(C)C)N(C)C(=O)C(Cc1ccccc1)Cc1ccccc1)C(C)(C)C)C1(C(=O)O)CCCC1)C(C)(C)C (Dibenzylacetyl-[NMeV][Tle]D(Pyrrolidide)[Asp(3,3-(CH2)4)]-X1) | 800 | 1800 | 
16 | CCC(CC)NC(=O)N[C@H](C(=O)N[C@@H](CC(=O)N1CCCC1)C(=O)N[C@@H](CC(=O)O)C(=O)NCC(C)C)C(C)(C)C |  |  | 1900

Row | SMILES | EC50 (BHK-21 [1]) [nM] | EC50 (BHK-21 [2]) [nM] | IC50 [3] [nM]
17 | C[C@@H]1CCC[C@H](C)[C@@H]1NC(=O)N[C@H](C(=O)C[C@@H](CC(=O)C(C)(C)C)C(=O)N[C@H](C(=O)NCC(C)(C)C)C1(C(=O)O)CCCC1)C(C)(C)C | 17000 | 26000 | 
18 | CC(C)C[C@H](NC(=O)[C@H](CC(=O)O)NC(=O)[C@H](CC(=O)N1CCCC1)NC(=O)[C@@H](NC(=O)NC1CCCCC1)C(C)C)C(=O)O ({NHcHex-CO}-VD(Pyrrolidide)DL-OH) |  |  | 500
19 | CCCC(CCC)NC(=O)N[C@H](C(=O)N[C@@H](CC(=O)N1CCCC1)C(=O)N[C@@H](CC(=O)O)C(=O)N[C@@H](CC(C)C)C(=O)O)C(C)C ({X2-CO}-VD(Pyrrolidide)DL-OH) |  |  | 7
20 | CCC(CC)NC(=O)N[C@H](C(=O)N[C@@H](CC(=O)N1CCCC1)C(=O)N[C@@H](CC(=O)O)C(=O)NCCC(C)C)C(C)(C)C |  |  | 350
21 | CCC(CC)NC(=O)N[C@H](C(=O)C[C@@H](CC(=O)C(C)(C)C)C(=O)N[C@@H](CC(=O)O)C(=O)N[C@@H](CC(C)C)C(=O)O)C(C)(C)C |  |  | 5
22 | Nc1nc2c(ncn2COCCO)c(=O)[nH]1 [ACYCLOVIR] | 2000 | 2000 | 
23 | CC[C@@H](NC(=O)[C@@H](NC(=O)[C@H](CC(=O)C(C)(C)C)NC(=O)[C@@H](NC(=O)N[C@@H]1[C@H](C)CCC[C@@H]1C)C(C)(C)C)C1(C(=O)O)CCCC1)C(C)(C)C | 13000 | 13000 | 
24 | CCC(CC)NC(=O)N[C@H](C(=O)C[C@@H](CC(=O)N1CCCC1)C(=O)N[C@@H](CC(=O)O)C(=O)N[C@@H](CC(C)C)C(=O)O)C(C)(C)C |  |  | 7
25 | CC(C)C[C@H](NC(=O)[C@H](CC(=O)O)NC(=O)[C@H](CC(=O)N1CCCC1)NC(=O)[C@@H](NC(=O)NC(C)C)C(C)C)C(=O)O ({NHiPr-CO}-VD(Pyrrolidide)DL-OH) |  |  | 440
26 | CC[C@@H](NC(=O)[C@@H](NC(=O)[C@@H](CC(=O)[C@@H](NC(=O)N[C@@H]1[C@H](C)CCC[C@@H]1C)C(C)(C)C)CC(=O)C(C)(C)C)C1(C(=O)O)CCCC1)C(C)(C)C | 6000 | 7000 | 
27 | CCC(CC)NC(=O)N[C@H](C(=O)N[C@@H](CC(=O)N1CCCC1)C(=O)N[C@@H](CC(=O)O)C(=O)NCC(C)(C)C)C(C)(C)C |  |  | 40
28 | CC(C)C[C@H](NC(=O)[C@H](CC(=O)O)NC(=O)[C@H](CC(=O)N1CCCC1)NC(=O)[C@@H](NC(=O)NC1[C@H](C)CCC[C@@H]1C)C(C)C)C(=O)O (stereo in doubt; 7) |  |  | 55
29 | CCC(CC)NC(=O)N[C@H](C(=O)N[C@@H](CC(=O)N1CCCC1)C(=O)N[C@@H](CC(=O)O)C(=O)N[C@H](CO)CC(C)(C)C)C(C)(C)C |  |  | 6
30 | CC[C@@H](NC(=O)[C@@H](NC(=O)[C@@H](CC(=O)[C@@H](NC(=O)N[C@@H]1[C@H](C)CCC[C@@H]1C)C(C)(C)C)CC(=O)N1CCCC1)C1(C(=O)O)CCCC1)C(C)(C)C | 50000 | 80000 | 
31 | CC(C)C[C@H](NC(=O)[C@H](CC(=O)O)NC(=O)[C@H](CC(=O)N1CCCC1)NC(=O)[C@@H](NC(=O)NC1[C@H](C)CCC[C@@H]1C)C(C)C)C(=O)O (stereo in doubt; 9) |  |  | 2
32 | CCC(CC)NC(=O)N[C@H](C(=O)N[C@@H](CC(=O)N1CCCC1)C(=O)N[C@@H](CC(=O)O)C(=O)NCCC(C)(C)C)C(C)(C)C |  |  | 100
